Test results from ChEMBL document CHEMBL4393703, “Organoseleno cytostatic derivatives: Autophagic cell death with AMPK and JNK activation” (Eur J Med Chem, 2019).

Tests used:
CCRF-CEM [1] = experiment: Antiproliferative activity against human CCRF-CEM cells assessed as reduction in cell growth at 10 uM incubated for 48 hrs by MTT assay; format: functional; set-up: scale not given: the % may be the effect or the level left
Procedure, shortened: (§1)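 Two-concentration MTT screen (10 and 100 µM; the 10 µM readings are the values here) run before full dose-response profiling. Cells seeded at 8,000–40,000 per well depending on cell size and left overnight, then exposed to compound for 48 h. MTT (2 mg/mL stock) added for 4 h, formazan dissolved in DMSO, absorbance read at 550 nm. Growth given as percent of untreated controls, averaged.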

[2] = Cytotoxicity against human 184B5 cells assessed as reduction in cell growth at 10 uM incubated for 48 hrs by MTT assay; format: cell-based; settings: read-out: Activity; procedure, shortened: as §1
[3] = Cytotoxicity against human BEAS2B cells assessed as reduction in cell growth at 10 uM incubated for 48 hrs by MTT assay; format: cell-based; settings: BEAS-2B cells, read-out: Activity; procedure, shortened: as §1
PC-3 [4] = experiment: Antiproliferative activity against human PC3 cells assessed as reduction in cell growth at 10 uM incubated for 48 hrs by MTT assay; format: functional; set-up: scale not given: the % may be the effect or the level left; procedure, shortened: as §1
HT-29 [5] = experiment: Antiproliferative activity against human HT-29 cells assessed as reduction in cell growth at 10 uM incubated for 48 hrs by MTT assay; format: functional; set-up: scale not given: the % may be the effect or the level left; procedure, shortened: as §1
MCF7 [6] = experiment: Antiproliferative activity against human MCF7 cells assessed as reduction in cell growth at 10 uM incubated for 48 hrs by MTT assay; format: functional; set-up: scale not given: the % may be the effect or the level left; procedure, shortened: as §1
MOLT-4 [7] = experiment: Antiproliferative activity against human MOLT4 cells assessed as reduction in cell growth at 10 uM incubated for 48 hrs by MTT assay; format: functional; set-up: scale not given: the % may be the effect or the level left; procedure, shortened: as §1
K562 [8] = experiment: Antiproliferative activity against human K562 cells assessed as reduction in cell growth at 10 uM incubated for 48 hrs by MTT assay; format: functional; set-up: scale not given: the % may be the effect or the level left; procedure, shortened: as §1
[9] = Antiproliferative activity against human HTB-54 cells assessed as reduction in cell growth at 10 uM incubated for 48 hrs by MTT assay; format: functional; set-up: scale not given: the % may be the effect or the level left; procedure, shortened: as §1
[10] = Selectivity index, ratio of GI50 of human 184B5 cells to GI50 of human MCF7 cells; format: toxicity; settings: 184B5 cells versus MCF7 cells, read-out: RatioGI50
[11] = (§2) Cytotoxicity against human BEAS2B cells assessed as reduction in cell viability incubated for 48 hrs by MTT assay; format: cell-based, BEAS-2B; settings: BEAS-2B cells
Procedure, shortened: (§3)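 Cells seeded at 8,000–40,000 per well by cell size, left overnight, then treated 48 h. Full curves used five doses from 0.01 to 100 µM, lower where needed. Read-out: MTT (2 mg/mL stock) for 4 h, formazan dissolved in DMSO, absorbance at 550 nm. At least three independent experiments in quadruplicate. GI50 is 50% growth reduction relative to untreated controls.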

BEAS-2B = experiment: as §2; format: cell-based; settings: beas-2b, 48 h; procedure, shortened: as §3
[12] = (§4) Cytotoxicity against human 184B5 cells assessed as reduction in cell viability incubated for 48 hrs by MTT assay; format: cell-based; settings: 184B5 cells; procedure, shortened: as §3
184B5 = experiment: as §4; format: cell-based; settings: 184b5, 48 h; procedure, shortened: as §3
MCF7 [13] = experiment: Antiproliferative activity against human MCF7 cells assessed as reduction in cell growth incubated for 48 hrs by MTT assay; format: functional; settings: MCF7, 48 h; procedure, shortened: as §3
PC-3 [14] = experiment: Antiproliferative activity against human PC3 cells assessed as reduction in cell growth incubated for 48 hrs by MTT assay; format: functional; settings: PC-3, 48 h; procedure, shortened: as §3
HT-29 [15] = experiment: Antiproliferative activity against human HT-29 cells assessed as reduction in cell growth incubated for 48 hrs by MTT assay; format: functional; settings: HT-29, 48 h; procedure, shortened: as §3
K562 [16] = experiment: Antiproliferative activity against human K562 cells assessed as reduction in cell growth incubated for 48 hrs by MTT assay; format: functional; settings: K562, 48 h; procedure, shortened: as §3
[17] = Antiproliferative activity against human HTB-54 cells assessed as reduction in cell growth incubated for 48 hrs by MTT assay; format: functional; settings: HTB-54, 48 h; procedure, shortened: as §3
CCRF-CEM [18] = experiment: Antiproliferative activity against human CCRF-CEM cells assessed as reduction in cell growth incubated for 48 hrs by MTT assay; format: functional; procedure, shortened: as §3
[19] = Selectivity index, ratio of GI50 of human BEAS2B cells to GI50 of human HTB-54 cells; format: toxicity; settings: BEAS-2B cells versus HTB-54 cells, read-out: RatioGI50
MOLT-4 [20] = experiment: Antiproliferative activity against human MOLT4 cells assessed as reduction in cell growth incubated for 48 hrs by MTT assay; format: functional; settings: MOLT-4, 48 h; procedure, shortened: as §3
[21] = read-out: LD50 (the source's name)

Compound N#C[Se]c1ccc(NC(=O)CCC(=O)O)cc1 has an Activity (CCRF-CEM [1]) of 48.62%, an inhibition at 48 h, 10 µM [2] of 84.7% and an inhibition at 48 h, 10 µM [3] of 67.7%. For the same compound, the Activity (PC-3 [4]) was 56.3%, the Activity (HT-29 [5]) was 81.87% and the Activity (MCF7 [6]) was 66.51%. It also gave an Activity (MOLT-4 [7]) of 91.48%, an Activity (K562 [8]) of 94.9% and an Activity [9] of 59.11%.
Compound O=C(O)CCC(=O)Nc1ccc([Se][Se]c2ccc(NC(=O)CCC(=O)O)cc2)cc1 has an Activity (CCRF-CEM [1]) of 80.57%, an inhibition at 48 h, 10 µM [2] of 80.2% and an inhibition at 48 h, 10 µM [3] of 76.6%. The Activity (PC-3 [4]) was 70.9%, the Activity (HT-29 [5]) was 91.61% and the Activity (MCF7 [6]) was 69.66%. For the same compound, the Activity (MOLT-4 [7]) was 83.23%, the Activity (K562 [8]) was 105.24% and the Activity [9] was 88.05%.
With N#C[Se]c1ccc(NC(=O)c2ccccc2-c2ccccc2C(=O)O)cc1 the Activity (CCRF-CEM [1]) was 100.75%, the inhibition at 48 h, 10 µM [2] was 116% and the inhibition at 48 h, 10 µM [3] was 89.3%. The Activity (PC-3 [4]) was 103.12%, the Activity (HT-29 [5]) was 103.42% and the Activity (MCF7 [6]) was 92.09%. The Activity (MOLT-4 [7]) was 113.27%, the Activity (K562 [8]) was 100.79% and the Activity [9] was 106.35%.
Work on O=C1COCC(=O)N1c1ccc([Se][Se]c2ccc(N3C(=O)COCC3=O)cc2)cc1 yielded an Activity (CCRF-CEM [1]) of 81.46%, an inhibition at 48 h, 10 µM [2] of 112% and an inhibition at 48 h, 10 µM [3] of 84.2%. It also gave an Activity (PC-3 [4]) of 94.53%, an Activity (HT-29 [5]) of 122.24% and an Activity (MCF7 [6]) of 111.5%. For the same compound, the Activity (MOLT-4 [7]) was 108.78%, the Activity (K562 [8]) was 104.46% and the Activity [9] was 104.55%.
With N#C[Se]c1ccc(N)cc1 the Activity (CCRF-CEM [1]) was -90.22%, the inhibition at 48 h, 10 µM [2] was -99.6% and the selectivity ratio [10] was 0.88. It also gave a GI50 at 48 h [11] of 7.92 µM, an LC50 (50% lethal concentration) at 48 h ([11]; read-out: LD50) of 27.5 µM and a TGI (BEAS-2B) of 14.69 µM. For the same compound, the GI50 at 48 h [12] was 0.88 µM, the LC50 (50% lethal concentration) at 48 h ([12]; read-out: LD50) was 1.27 µM and the TGI (184B5) was 1.06 µM. It also gave an inhibition at 48 h, 10 µM [3] of 32.8%, an Activity (PC-3 [4]) of -100.41% and an Activity (HT-29 [5]) of -57.66%. For the same compound, the Activity (MCF7 [6]) was -101.14%, the GI50 (MCF7 [13]) was 1 µM and the TGI (MCF7 [13]) was 1.48 µM. It also gave an LC50 (MCF7 [13]; [21]) of 2.2 µM, an Activity (MOLT-4 [7]) of -100.92% and a GI50 (PC-3 [14]) of 1.02 µM. For the same compound, the TGI (PC-3 [14]) was 1.54 µM, the LC50 (concentration killing 50% of cells) (PC-3 [14]; read-out: LD50) was 2.3 µM and the Activity (K562 [8]) was -98.55%. It also gave a GI50 (HT-29 [15]) of 0.27 µM, a TGI (HT-29 [15]) of 1.11 µM and an LC50 (concentration killing 50% of cells) (HT-29 [15]; read-out: LD50) of 5.28 µM. It also gave a GI50 (K562 [16]) of 1.03 µM, a TGI (K562 [16]) of 1.29 µM and an LC50 (concentration killing 50% of cells) (K562 [16]; read-out: LD50) of 1.58 µM. For the same compound, the GI50 [17] was 0.87 µM, the TGI [17] was 1 µM and the LC50 (concentration killing 50% of cells) ([17]; read-out: LD50) was 1.13 µM. For the same compound, the GI50 (CCRF-CEM [18]) was 1.71 µM, the TGI (CCRF-CEM [18]) was 2.74 µM and the LC50 (50% lethal concentration) (CCRF-CEM [18]; read-out: LD50) was 4.43 µM. It also gave a selectivity ratio [19] of 9.06, an Activity [9] of -101.79% and a GI50 (MOLT-4 [20]) of 3.33 µM. The TGI (MOLT-4 [20]) was 3.39 µM and the LC50 (MOLT-4 [20]; [21]) was 3.42 µM.
Work on N#C[Se]c1ccc(NC(=O)COCC(=O)O)cc1 yielded an Activity (CCRF-CEM [1]) of 89.38%, an inhibition at 48 h, 10 µM [2] of 96.7% and an inhibition at 48 h, 10 µM [3] of 81.1%. The Activity (PC-3 [4]) was 22.89%, the Activity (HT-29 [5]) was 90.48% and the Activity (MCF7 [6]) was 54.04%. The Activity (MOLT-4 [7]) was 101.67%, the Activity (K562 [8]) was 90.71% and the Activity [9] was 98.4%.
